{
  "source": "ChEMBL document CHEMBL4312027",
  "about": "“Synthesis, characterization, and biological activity of a triphenylphosphonium-containing imidazolium salt against select bladder cancer cell lines” (Eur J Med Chem, 2020)",
  "key": {"MCF7": {"test_system": "MCF7", "test": "Growth inhibition of human MCF7 cells assessed as growth percent at 10 uM incubated for 48 hrs by sulforhodamine B assay relative to control", "format": "functional", "conditions": "MCF7, 48 h, read-out: Activity"}, "OVCAR-5": {"test_system": "OVCAR-5", "test": "Growth inhibition of human OVCAR5 cells assessed as growth percent at 10 uM incubated for 48 hrs by sulforhodamine B assay relative to control", "format": "functional", "conditions": "OVCAR-5, 48 h, read-out: Activity"}, "RT-112 [1]": {"test_system": "RT-112", "test": "Induction of apoptosis in human RT112 cells assessed as caspase 9 cleavage at 250 to 500 uM incubated for 1 hr and measured at 24 hrs after treatment by Western blot analysis", "format": "functional, cell-based", "method_in_brief": "(§1)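 RT112 seeded 300,000/well; after 24 h, 250 or 500 μM or vehicle. Cells plus floating debris harvested immediately or 24 h after treatment, lysed in RIPA with protease inhibitors. About 30 μg protein heated 10 min at 95 °C with DTT, run on SDS-PAGE. Immunoblotted for PARP and caspase 9, Ran as loading control, ECL detection.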"}, "RT-112 [2]": {"test_system": "RT-112", "test": "Induction of apoptosis in human RT112 cells assessed as increase in caspase 9 cleavage at 250 uM incubated for 1 hr and measured immediately after treatment by Western blot analysis", "format": "functional, cell-based", "method_in_brief": "as §1"}, "HOP-62": {"test_system": "HOP-62", "test": "Growth inhibition of human HOP62 cells assessed as growth percent at 10 uM incubated for 48 hrs by sulforhodamine B assay relative to control", "format": "functional", "conditions": "HOP-62, 48 h, read-out: Activity"}, "RT-112 [3]": {"test_system": "RT-112", "test": "Cytotoxicity against human RT112 cells assessed as cellular fragmentation at 250 to 500 uM incubated for 1 hr and measured at 24 hrs after treatment", "format": "functional, cell-based"}, "CCRF-CEM": {"test_system": "CCRF-CEM", "test": "Growth inhibition of human CCRF-CEM cells assessed as growth percent at 10 uM incubated for 48 hrs by sulforhodamine B assay relative to control", "format": "functional", "conditions": "read-out: Activity"}, "HOP-92": {"test_system": "HOP-92", "test": "Growth inhibition of human HOP92 cells assessed as growth percent at 10 uM incubated for 48 hrs by sulforhodamine B assay relative to control", "format": "functional", "conditions": "HOP-92, 48 h, read-out: Activity"}, "RT-4": {"test_system": "RT-4", "test": "Growth inhibition of human RT4 cells measured after 1 hr by Celltiter-Glo luminescent cell viability assay", "format": "functional", "conditions": "RT-4, 1 h", "method_in_brief": "(§2)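 Cells seeded 10000/well, 24 h, then exposed in ATCC-recommended medium to 62.5–2000 μM (two-fold steps) or vehicle for the set time (5–60 min), then normal medium. After 24 h, plates equilibrated 30 min at room temperature, CellTiter-Glo added, 2 min at room temperature, luminescence read. Survival relative to vehicle control; quadruplicate.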"}, "UACC-257": {"test_system": "UACC-257", "test": "Growth inhibition of human UACC257 cells assessed as growth percent at 10 uM incubated for 48 hrs by sulforhodamine B assay relative to control", "format": "functional", "conditions": "UACC-257, 48 h, read-out: Activity"}, "[4]": {"test": "Toxicity in anesthetized female mouse model assessed as fibrosis at 750 to 1500 uM administered via intravesical instillation after bladder evacuation treated for 1 hr followed by repetition of the treatment after 24 hrs and measured at 24 hrs after final treatment", "conditions": "in vivo, other", "method_in_brief": "(§3)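 Female mice anesthetized, 1–3% isoflurane. Bladder evacuated, then 100 μL of 750 or 1500 μM in 10% DMSO/PBS (or vehicle) instilled by 24G angiocatheter. Catheter left in place for a 1 h dwell. Repeated after 24 h; mice sacrificed 24 h after final dose. Bladder histology read for urothelial height and layers.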"}, "HT-29": {"test_system": "HT-29", "test": "Growth inhibition of human HT-29 cells assessed as growth percent at 10 uM incubated for 48 hrs by sulforhodamine B assay relative to control", "format": "functional", "conditions": "HT-29, 48 h, read-out: Activity"}, "RT-112 [5]": {"test_system": "RT-112", "test": "Growth inhibition of human RT112 cells at 500 uM measured after 1 hr by Celltiter-Glo luminescent cell viability assay relative to control", "format": "functional", "conditions": "RT-112, 1 h, read-out: GI", "method_in_brief": "as §2"}, "RT-112 [6]": {"test_system": "RT-112", "test": "Growth inhibition of human RT112 cells at 250 uM measured after 5 to 60 mins by Celltiter-Glo luminescent cell viability assay", "format": "functional, cell-based"}, "SN12C": {"test_system": "SN12C", "test": "Growth inhibition of human SN12C cells assessed as growth percent at 10 uM incubated for 48 hrs by sulforhodamine B assay relative to control", "format": "functional", "conditions": "read-out: Activity"}, "RT-112 [7]": {"test_system": "RT-112", "test": "Cell cycle arrest in human RT112 cells assessed as increase in cell accumulation at sub-G1 phase at 250 uM incubated for 1 hr measured after culturing in normal medium for 24 hrs by propidium iodide/RNase staining based FACScan flow cytometry analysis", "format": "functional", "method_in_brief": "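Seeded at 300,000 cells/well in triplicate per treatment; 24 h later exposed to 250 or 500 μM or vehicle for 1 h. After 24 h in normal media, media plus cells were collected, washed, fixed in cold 70% ethanol (4 °C, 30 min), treated with phosphate citric acid buffer, stained with PI/RNase and gated for sub-G1 by flow cytometry.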"}, "MDA-MB-435": {"test_system": "MDA-MB-435", "test": "Growth inhibition of human MDA-MB-435 cells assessed as growth percent at 10 uM incubated for 48 hrs by sulforhodamine B assay relative to control", "format": "functional", "conditions": "MDA-MB-435, 48 h, read-out: Activity"}, "NCI-H23": {"test_system": "NCI-H23", "test": "Growth inhibition of human NCI-H23 cells assessed as growth percent at 10 uM incubated for 48 hrs by sulforhodamine B assay relative to control", "format": "functional", "conditions": "NCI-H23, 48 h, read-out: Activity"}, "RT-112 [8]": {"test_system": "RT-112", "test": "Induction of mitochondrial membrane depolarization in human RT112 cells at 200 uM measured after 1 hr by JC-1 staining based confocal microscopy", "format": "functional, cell-based", "method_in_brief": "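RT112 cells, 200000 per glass-bottom dish, plated overnight. Exposed to 200 μM for 45 min, then JC-1 added (final 10 μg/mL) for 15 min. Confocal live imaging, excitation 485 nm, emission 530 and 590 nm, every 15 min for 6 h. Red punctate staining taken as polarized mitochondria, green as depolarized. CCCP as positive control.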"}, "[9]": {"test": "Solubility of compound in water", "format": "physicochemical"}, "Mus musculus": {"test_system": "Mus musculus", "test": "Induction of urothelium exfoliation in anesthetized female mouse model assessed as effect on urothelial layer thickening at 750 to 1500 uM administered via intravesical instillation after bladder evacuation treated for 1 hr followed by repetition of the treatment after 24 hrs and measured at 24 hrs after final treatment by hematoxylin and eosin staining based analysis", "format": "organism-based", "conditions": "in vivo, other", "method_in_brief": "as §3"}},
  "note": "Active and inactive are the calls of the source. The rule behind the calls is not given here.",
  "data": [
    {"smiles": "[Br-].[Br-].c1ccc([P+](CCCc2n(Cc3ccc4ccccc4c3)c3ccccc3[n+]2Cc2ccc3ccccc3c2)(c2ccccc2)c2ccccc2)cc1", "values": [
      {"measurement": "growth at 10 µM", "setting": "MCF7", "result": 73.9, "unit": "%"},
      {"measurement": "growth at 10 µM", "setting": "OVCAR-5", "result": 60.1, "unit": "%"},
      {"measurement": "Activity", "setting": "RT-112 [1]", "result": "inactive"},
      {"measurement": "Activity", "setting": "RT-112 [2]", "result": "Active"},
      {"measurement": "growth at 10 µM", "setting": "HOP-62", "result": 61.6, "unit": "%"},
      {"measurement": "Activity", "setting": "RT-112 [3]", "result": "Active"},
      {"measurement": "growth at 10 µM", "setting": "CCRF-CEM", "result": 43.1, "unit": "%"},
      {"measurement": "growth at 10 µM", "setting": "HOP-92", "result": 46.3, "unit": "%"},
      {"measurement": "GI50", "setting": "RT-4", "result": 150, "unit": "µM"},
      {"measurement": "growth at 10 µM", "setting": "UACC-257", "result": 84, "unit": "%"},
      {"measurement": "Activity", "setting": "[4]", "result": "Non-Toxic"},
      {"measurement": "growth at 10 µM", "setting": "HT-29", "result": 23.9, "unit": "%"},
      {"measurement": "inhibition of growth at 500 µM", "setting": "RT-112 [5]", "result": 100, "unit": "%"},
      {"measurement": "growth inhibition (GI)", "setting": "RT-112 [6]", "result": "Active"},
      {"measurement": "growth at 10 µM", "setting": "SN12C", "result": 55, "unit": "%"},
      {"measurement": "Activity", "setting": "RT-112 [7]", "result": "Active"},
      {"measurement": "growth at 10 µM", "setting": "MDA-MB-435", "result": 25.2, "unit": "%"},
      {"measurement": "growth at 10 µM", "setting": "NCI-H23", "result": 44, "unit": "%"},
      {"measurement": "Activity", "setting": "RT-112 [8]", "result": "inactive"},
      {"measurement": "solubility", "setting": "[9]", "result": 8000, "unit": "µg/mL"},
      {"measurement": "Activity", "setting": "Mus musculus", "result": "Non-Toxic"}
    ]}
  ]
}
